Data: ChEMBL document CHEMBL1649328, “Assessment of pandemic and seasonal influenza A (H1N1) virus susceptibility to neuraminidase inhibitors in three enzyme activity inhibition assays” (Antimicrob Agents Chemother, 2010)

Legend:
Type in all cases: functional, organism-based
Influenza A virus [1] = test: Antiviral activity against influenza A (A/Washington/29/2009 (H1N1)) virus harboring neuraminidase H275Y mutant after 16 to 18 hrs by fetuin substrate based colorimetric assay
Method in brief: (§1)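 Colorimetric NA inhibition with fetuin substrate. Virus was diluted in NA-Star buffer (26 mM MES, 4 mM CaCl2, pH 6.0) to give OD549 of 0.4–0.8 after 18 h. It was preincubated with ten half-log inhibitor dilutions (0.03–1,000 nM final) for 1 h at 37°C, then with fetuin (5.5 mg/ml final) for 16–18 h at 37°C. Released sialic acid was read at 549 nm after periodate/TBA reaction and butanol extraction. IC50 came from a Vmax·[1−x/(K+x)] fit, mean of ≥2 experiments.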

Influenza A virus [2] = test: Antiviral activity against influenza A (A/North Carolina/01/2009 (H1N1)) virus harboring neuraminidase H275Y mutant after 16 to 18 hrs by fetuin substrate based colorimetric assay; method in brief: as §1
Influenza A virus [3] = test: Antiviral activity against influenza A (A/Osaka/180/2009 (H1N1)) virus harboring neuraminidase H275Y mutant after 16 to 18 hrs by fetuin substrate based colorimetric assay; method in brief: as §1
Influenza A virus [4] = test: Antiviral activity against influenza A (A/Singapore/57/2009 (H1N1)) virus harboring neuraminidase H275Y mutant after 30 mins by NA-star substrate based chemiluminescent assay
Method in brief: (§2)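 Titrated virus in NA-Star buffer (26 mM MES, 4 mM CaCl2, pH 6.0) was preincubated with ten half-log inhibitor dilutions (0.03–1,000 nM final) for 30 min at 37°C, then with substrate for 30 min at room temperature. Accelerator solution was added and luminescence read for 0.1 s. IC50 came from a Vmax·[1−x/(K+x)] fit, mean of ≥3 experiments.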

Influenza A virus [5] = test: Antiviral activity against influenza A (A/Osaka/180/2009 (H1N1)) virus harboring neuraminidase H275Y mutant after 30 mins by MUNANA substrate based fluorometric assay
Method in brief: (§3)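 Fluorometric NA inhibition with MUNANA (100 μM final). Titrated virus in NA-Star buffer (26 mM MES, 4 mM CaCl2, pH 6.0) was preincubated with ten half-log inhibitor dilutions (0.03–1,000 nM final) for 30 min at 37°C, then with substrate for 30 min at 37°C. The reaction was stopped with 0.1 M glycine in 25% ethanol, pH 10.7, and 4-methylumbelliferone was read at ex 365/em 450 nm. IC50 came from a Vmax·[1−x/(K+x)] fit, mean of ≥3 experiments.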

Influenza A virus [6] = test: Antiviral activity against influenza A (A/Montana/02/2009 (H1N1)) virus harboring neuraminidase H275Y mutant after 30 mins by MUNANA substrate based fluorometric assay; method in brief: as §3
Influenza A virus [7] = test: Antiviral activity against influenza A (A/Hong Kong/2369/2009 (H1N1)) virus harboring neuraminidase H275Y mutant after 30 mins by MUNANA substrate based fluorometric assay; method in brief: as §3
Influenza A virus [8] = test: Antiviral activity against influenza A (A/North Carolina/01/2009 (H1N1)) virus harboring neuraminidase H275Y mutant after 30 mins by MUNANA substrate based fluorometric assay; method in brief: as §3
Influenza A virus [9] = test: Antiviral activity against influenza A (A/Washington/29/2009 (H1N1)) virus harboring neuraminidase H275Y mutant after 30 mins by MUNANA substrate based fluorometric assay; method in brief: as §3
Influenza A virus [10] = test: Antiviral activity against influenza A (A/Hong Kong/2369/2009 (H1N1)) virus harboring neuraminidase H275Y mutant after 16 to 18 hrs by fetuin substrate based colorimetric assay; method in brief: as §1
Influenza A virus [11] = test: Antiviral activity against influenza A (A/Hong Kong/2369/2009 (H1N1)) virus harboring neuraminidase H275Y mutant after 30 mins by NA-star substrate based chemiluminescent assay; method in brief: as §2
Influenza A virus [12] = test: Antiviral activity against influenza A (A/Singapore/57/2009 (H1N1)) virus harboring neuraminidase H275Y mutant after 30 mins by MUNANA substrate based fluorometric assay; method in brief: as §3
Influenza A virus [13] = test: Antiviral activity against influenza A (A/Montana/02/2009 (H1N1)) virus harboring neuraminidase H275Y mutant after 30 mins by NA-star substrate based chemiluminescent assay; method in brief: as §2
Influenza A virus [14] = test: Antiviral activity against influenza A (A/Washington/29/2009 (H1N1)) virus harboring neuraminidase H275Y mutant after 30 mins by NA-star substrate based chemiluminescent assay; method in brief: as §2
Influenza A virus [15] = test: Antiviral activity against influenza A (A/Osaka/180/2009 (H1N1)) virus harboring neuraminidase H275Y mutant after 30 mins by NA-star substrate based chemiluminescent assay; method in brief: as §2
Influenza A virus [16] = test: Antiviral activity against influenza A (A/Montana/02/2009 (H1N1)) virus harboring neuraminidase H275Y mutant after 16 to 18 hrs by fetuin substrate based colorimetric assay; method in brief: as §1
Influenza A virus [17] = test: Antiviral activity against influenza A (A/Singapore/57/2009 (H1N1)) virus harboring neuraminidase H275Y mutant after 16 to 18 hrs by fetuin substrate based colorimetric assay; method in brief: as §1
Influenza A virus [18] = test: Antiviral activity against influenza A (A/North Carolina/01/2009 (H1N1)) virus harboring neuraminidase H275Y mutant after 30 mins by NA-star substrate based chemiluminescent assay; method in brief: as §2

Row | SMILES | IC50 (Influenza A virus [1]) | IC50 (Influenza A virus [2]) | IC50 (Influenza A virus [3]) | IC50 (Influenza A virus [4]) | IC50 (Influenza A virus [5]) | IC50 (Influenza A virus [6]) | IC50 (Influenza A virus [7]) | IC50 (Influenza A virus [8]) | IC50 (Influenza A virus [9]) | IC50 (Influenza A virus [10]) | IC50 (Influenza A virus [11]) | IC50 (Influenza A virus [12]) | IC50 (Influenza A virus [13]) | IC50 (Influenza A virus [14]) | IC50 (Influenza A virus [15]) | IC50 (Influenza A virus [16]) | IC50 (Influenza A virus [17]) | IC50 (Influenza A virus [18])
1 | CO[C@@H]([C@@H]1OC(C(=O)O)=C[C@H](NC(=N)N)[C@H]1NC(C)=O)[C@H](O)CO [LANINAMIVIR] | 2.14 nM | 0.89 nM | 3.32 nM | 0.74 nM | 1.43 nM | 1.05 nM | 1.08 nM | 0.92 nM | 1.19 nM | 2.16 nM | 0.78 nM | 0.87 nM | 0.34 nM | 0.82 nM | 0.48 nM | 0.82 nM | 1.12 nM | 0.34 nM
2 | CC(=O)N[C@H]1[C@H]([C@H](O)[C@H](O)CO)OC(C(=O)O)=C[C@@H]1NC(=N)N [ZANAMIVIR] | 2.66 nM | 1.96 nM | 3.17 nM | 0.4 nM | 1.29 nM | 1.15 nM | 1.02 nM | 1.16 nM | 0.83 nM | 3.61 nM | 0.43 nM | 1 nM | 0.42 nM | 0.51 nM | 0.35 nM | 2.38 nM | 2.83 nM | 0.42 nM
